Key:
Format in all cases: functional
H4 [1] = assay: Induction of light chain 3-GFP level in human H4 cells at 4.9 uM after 24 hrs by high throughput fluorescence microscopy relative to control
Procedure, shortened: (§1)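 H4 cells stably expressing LC3-GFP, kept in DMEM/10% FBS at 37°C, 5% CO2, were seeded in 96-well plates and exposed to compound for 24 h. Cells were then fixed in 4% paraformaldehyde and stained with 3 μg/ml DAPI. Automated fluorescence microscopy scored the number, size and intensity of LC3-GFP spots. Values are percent of DMSO wells, in triplicate, mean ± SD. Rapamycin served as positive control.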

H4 [2] = assay: Increase in light chain 3-GFP+ autophagosome vesicle area per cell in human H4 cells at 4.9 uM after 24 hrs by high throughput fluorescence microscopy relative to control
Procedure, shortened: (§2)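 H4 cells stably expressing LC3-GFP, seeded in 96-well plates and exposed to compound for 24 h; fixed in 4% paraformaldehyde, nuclei stained with 3 μg/ml DAPI. Automated fluorescence microscopy scored number, size and intensity of LC3-GFP spots; values expressed relative to DMSO-treated wells, rapamycin positive control. Triplicate wells, mean ± SD; experiments repeated three times.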

H4 [3] = assay: Increase in light chain 3-GFP+ autophagosome vesicle intensity per cell in human H4 cells at 4.9 uM after 24 hrs by high throughput fluorescence microscopy relative to control; procedure, shortened: as §2
H4 [4] = assay: Increase in light chain 3-GFP+ autophagosome vesicle number per cell in human H4 cells at 4.9 uM after 24 hrs by high throughput fluorescence microscopy relative to control; procedure, shortened: as §1
H4 [5] = assay: Increase in light chain 3-GFP+ autophagosome vesicle number per cell in human H4 cells at 8.8 uM after 24 hrs by high throughput fluorescence microscopy relative to control
Procedure, shortened: (§3)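 H4 cells stably expressing LC3-GFP, grown in DMEM with 10% FBS, penicillin/streptomycin and 2 mM L-glutamine at 37°C, 5% CO2. Cells were seeded in 96-well plates and exposed to library compounds at 3–12 μM for 24 h, then fixed in 4% paraformaldehyde and stained with 3 μg/ml DAPI. LC3-GFP spot number, size and intensity were measured by high-throughput fluorescence microscopy and expressed relative to DMSO. Triplicates, mean ± SD.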

H4 [6] = assay: Increase in light chain 3-GFP+ autophagosome vesicle area per cell in human H4 cells at 8.8 uM after 24 hrs by high throughput fluorescence microscopy relative to control
Procedure, shortened: (§4)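 H4 cells stably expressing LC3-GFP, seeded in 96-well plates and exposed to compound for 24 h; screening concentrations were 3–12 μM, with rapamycin 0.22 μM and bafilomycin A1 0.40 μM. Cells fixed in 4% paraformaldehyde and stained with 3 μg/ml DAPI. Number, size and intensity of LC3-GFP spots measured by high-throughput fluorescence microscopy and expressed as percent of DMSO-treated wells. Rapamycin was the positive control. Triplicate wells, mean ± SD; experiments repeated three times.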

H4 [7] = assay: Increase in light chain 3-GFP+ autophagosome vesicle intensity per cell in human H4 cells at 8.8 uM after 24 hrs by high throughput fluorescence microscopy relative to control
Procedure, shortened: (§5)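 H4 cells stably expressing LC3-GFP were grown in DMEM with 10% FBS and 2 mM L-glutamine at 37°C, 5% CO2. They were exposed to each compound for 24 h, with DMSO as negative and rapamycin as positive control. Cells were then fixed in 4% paraformaldehyde and stained with 3 μg/ml DAPI. High-throughput fluorescence imaging scored LC3-GFP spot number, size and intensity, expressed relative to DMSO. Mean ± SD of triplicates; experiments repeated three times.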

H4 [8] = assay: Effect on FYVE-RFP+ vesicle intensity per cell in human H4 cells after 2 hrs relative to control; set-up: concentration or dose not given beside the values
Procedure, shortened: (§6)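 H4 cells stably expressing FYVE-RFP (H4-FYVE), grown in DMEM with 10% FBS, penicillin/streptomycin and 2 mM L-glutamine at 37°C, 5% CO2, seeded in 96-well plates and exposed to compound. Fixed in 4% paraformaldehyde, nuclei stained with 3 μg/ml DAPI, FYVE-RFP+ vesicles quantified by high-throughput fluorescence microscopy against DMSO control. Triplicate wells, mean ± SD.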

H4 [9] = assay: Effect on FYVE-RFP+ vesicle intensity per cell in human H4 cells after 4 hrs relative to control; set-up: concentration or dose not given beside the values; procedure, shortened: as §6
H4 [10] = assay: Effect on FYVE-RFP+ vesicle intensity per cell in human H4 cells after 8 hrs relative to control; set-up: concentration or dose not given beside the values; procedure, shortened: as §6
H4 [11] = assay: Increase in long-lived protein degradation in human H4 cells after 1 hr relative to control; set-up: concentration or dose not given beside the values
H4 [12] = assay: Increase in long-lived protein degradation in human H4 cells after 2 hrs relative to control; set-up: concentration or dose not given beside the values
H4 [13] = assay: Increase in long-lived protein degradation in human H4 cells after 4 hrs relative to control; set-up: concentration or dose not given beside the values
H4 [14] = assay: Increase in long-lived protein degradation in human H4 cells after 24 hrs relative to control; set-up: concentration or dose not given beside the values
H4 [15] = assay: Induction of light chain 3-GFP level in human H4 cells at 8.8 uM after 24 hrs by high throughput fluorescence microscopy relative to control; procedure, shortened: as §3
H4 [16] = assay: Increase in light chain 3-GFP+ autophagosome vesicle number per cell in human H4 cells at 5.0 uM after 24 hrs by high throughput fluorescence microscopy relative to control; procedure, shortened: as §5
H4 [17] = assay: Increase in light chain 3-GFP+ autophagosome vesicle area per cell in human H4 cells at 5.0 uM after 24 hrs by high throughput fluorescence microscopy relative to control; procedure, shortened: as §4
H4 [18] = assay: Increase in light chain 3-GFP+ autophagosome vesicle intensity per cell in human H4 cells at 5.0 uM after 24 hrs by high throughput fluorescence microscopy relative to control; procedure, shortened: as §5
H4 [19] = assay: Decrease in FYVE-RFP+ vesicle intensity per cell in human H4 cells after 2 hrs relative to control; set-up: concentration or dose not given beside the values; procedure, shortened: as §6
H4 [20] = assay: Decrease in FYVE-RFP+ vesicle intensity per cell in human H4 cells after 4 hrs relative to control; set-up: concentration or dose not given beside the values; procedure, shortened: as §6
H4 [21] = assay: Decrease in FYVE-RFP+ vesicle intensity per cell in human H4 cells after 8 hrs relative to control; set-up: concentration or dose not given beside the values; procedure, shortened: as §6
H4 [22] = assay: Induction of light chain 3-GFP level in human H4 cells at 5.0 uM after 24 hrs by high throughput fluorescence microscopy relative to control; procedure, shortened: as §1
H4 [23] = assay: Increase in light chain 3-GFP+ autophagosome vesicle number per cell in human H4 cells at 8.5 uM after 24 hrs by high throughput fluorescence microscopy relative to control; procedure, shortened: as §3
H4 [24] = assay: Increase in light chain 3-GFP+ autophagosome vesicle area per cell in human H4 cells at 8.5 uM after 24 hrs by high throughput fluorescence microscopy relative to control; procedure, shortened: as §4
H4 [25] = assay: Increase in light chain 3-GFP+ autophagosome vesicle intensity per cell in human H4 cells at 8.5 uM after 24 hrs by high throughput fluorescence microscopy relative to control; procedure, shortened: as §5
H4 [26] = assay: Induction of light chain 3-GFP level in human H4 cells at 8.5 uM after 24 hrs by high throughput fluorescence microscopy relative to control; procedure, shortened: as §3
H4 [27] = assay: Increase in light chain 3-GFP+ autophagosome vesicle number per cell in human H4 cells at 6.4 uM after 24 hrs by high throughput fluorescence microscopy relative to control; procedure, shortened: as §5
H4 [28] = assay: Increase in light chain 3-GFP+ autophagosome vesicle area per cell in human H4 cells at 6.4 uM after 24 hrs by high throughput fluorescence microscopy relative to control; procedure, shortened: as §4
H4 [29] = assay: Increase in light chain 3-GFP+ autophagosome vesicle intensity per cell in human H4 cells at 6.4 uM after 24 hrs by high throughput fluorescence microscopy relative to control; procedure, shortened: as §5
H4 [30] = assay: Induction of light chain 3-GFP level in human H4 cells at 6.4 uM after 24 hrs by high throughput fluorescence microscopy relative to control; procedure, shortened: as §3
H4 [31] = assay: Increase in light chain 3-GFP+ autophagosome vesicle number per cell in human H4 cells at 8.9 uM after 24 hrs by high throughput fluorescence microscopy relative to control; procedure, shortened: as §3
H4 [32] = assay: Increase in light chain 3-GFP+ autophagosome vesicle area per cell in human H4 cells at 8.9 uM after 24 hrs by high throughput fluorescence microscopy relative to control; procedure, shortened: as §4
H4 [33] = assay: Increase in light chain 3-GFP+ autophagosome vesicle intensity per cell in human H4 cells at 8.9 uM after 24 hrs by high throughput fluorescence microscopy relative to control; procedure, shortened: as §5
H4 [34] = assay: Induction of light chain 3-GFP level in human H4 cells at 8.9 uM after 24 hrs by high throughput fluorescence microscopy relative to control; procedure, shortened: as §3

C=C1[C@@H](C)[C@H]2[C@H](Cc3ccccc3)NC(=O)[C@]23[C@H](OC(C)=O)/C=C/[C@@](C)(O)C(=O)[C@@H](C)C/C=C/[C@H]3[C@@H]1O [CYTOCHALASIN D]
Activity (H4 [1]): 71.84% | Activity (H4 [2]): 306.27% | Activity (H4 [3]): 378.77% | Activity (H4 [4]): 258.44%

O=C(/C=C/c1ccc(O)c(O)c1)OCCc1ccccc1 [CAFFEIC ACID PHENETHYL ESTER]
Activity (H4 [5]): 147.15% | Activity (H4 [6]): 160.43% | Activity (H4 [7]): 150.18% | Activity (H4 [8]): 86.89% | Activity (H4 [9]): 71.17% | Activity (H4 [10]): 69.14% | Activity (H4 [11]): 122.08% | Activity (H4 [12]): 128.4% | Activity (H4 [13]): 120.18% | Activity (H4 [14]): 106.53% | Activity (H4 [15]): 146.2%

OCCN(CCO)c1nc(N2CCCCC2)c2nc(N(CCO)CCO)nc(N3CCCCC3)c2n1 [DIPYRIDAMOLE]
Activity (H4 [16]): 170.2% | Activity (H4 [17]): 199.02% | Activity (H4 [18]): 213.63% | Activity (H4 [19]): 32.22% | Activity (H4 [20]): 30.25% | Activity (H4 [21]): 32.54% | Activity (H4 [11]): 82.64% | Activity (H4 [12]): 79.22% | Activity (H4 [13]): 81.07% | Activity (H4 [14]): 79.08% | Activity (H4 [22]): 158.96%

Cc1coc2c1C(=O)C(=O)c1c-2ccc2c1CCCC2(C)C [TANSHINONE IIA]
Activity (H4 [23]): 210.24% | Activity (H4 [24]): 264.51% | Activity (H4 [25]): 273.72% | Activity (H4 [26]): 79.77%

CNC(=O)[C@H](Cc1c[nH]c2ccccc12)NC(=O)[C@@H](CC(=O)NO)CC(C)C [ILOMASTAT]
Activity (H4 [27]): 154.31% | Activity (H4 [28]): 171.42% | Activity (H4 [29]): 196.42% | Activity (H4 [19]): 30.69% | Activity (H4 [20]): 32.3% | Activity (H4 [21]): 25.77% | Activity (H4 [11]): 129.48% | Activity (H4 [12]): 115.08% | Activity (H4 [13]): 104.88% | Activity (H4 [14]): 107.46% | Activity (H4 [30]): 143.94%

C[C@H]([C@H](C)N1CC(=O)NC(=O)C1)N1CC(=O)NC(=O)C1
Activity (H4 [31]): 339.59% | Activity (H4 [32]): 402.47% | Activity (H4 [33]): 483.18% | Activity (H4 [34]): 45.03%

Reference: ChEMBL document CHEMBL1145471, “Small molecule regulators of autophagy identified by an image-based high-throughput screen” (Proc Natl Acad Sci U S A, 2007)
